Assay: Toxicity liver stage against HepG2, at 10uM
Assay type: cell-based
Design: test concentration 10 uM, cell line HepG2-A16-CD81EGFP
Details: human, HepG2-A16-CD81EGFP cells; read-out: INHIBITION
In short: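 Uninfected HepG2-A16-CD81EGFP cells, 3 × 10^3 per well, 1536-well, plated on prespotted compound at 10 μM final, parasite-free screening media added to match infected plates; puromycin 10 μM positive, DMSO 0.5% negative; run in parallel with 48 h PbLuc assay at 37 °C, 5% CO2; viability by CellTiter-Glo luminescence, normalized to controls.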

Row | Structure (SMILES) | cytotoxicity at 10 µM [%]
1 | F[C@@H]1CN(CC2CC2)C[C@@H]1OCc1nc2cnccc2[nH]1 | 8.42
2 | O=C(O)CNC(=O)Cc1csc(-c2ccccc2F)n1 | -10.5
3 | CCN(CC)CCSc1nnc(N2CCN(c3ccc(F)cc3)CC2)s1 | -5.12
4 | COc1cc(C)c(C)cc1S(=O)(=O)NCC(O)c1cccn1C (stereo not given) | -6.19
5 | O=C1NC(c2ccccc2)=N[C@@]12CC[C@@H]1CN(Cc3cccnc3)C[C@@H]12 | 6.8
6 | CN1CCc2c(C#N)c(NCCCO)n3cnnc3c2C1 | 8.71
7 | Cc1nn(C)c2cn(C(C)C(=O)NCc3ccncc3)nc12 (stereo not given) | 1.91
8 | CCCNC(=O)c1cc(C(C)C)nc(N2CCCC2)n1 | 8.77
9 | CC(C)C(=O)N1CCCC(Cc2ncccn2)C1 (stereo not given) | -2.49
10 | CC1(C)O[C@@](C)([C@H]2CC3(CCN(c4ncccn4)CC3)CO2)CC[C@@H]1O | 4.98
11 | CCSCc1nc(O)c2nnn(C3CCN(Cc4ccco4)CC3)c2n1 | 8.79
12 | CC(C)c1ncc(CN2CCC(O)(c3ccccc3F)CC2)cn1 | -0.882
13 | c1ccc(Cc2cccc(C3CCCN3C3CCOCC3)n2)cc1 (stereo not given) | 1.62
14 | CN(C)c1cncc(C2CCCN2S(=O)(=O)c2cn(C)cn2)n1 (stereo not given) | -27.1
15 | Cc1ncccc1Oc1cncc(C2CCCN2Cc2cncn2C)n1 (stereo not given) | -32.8
16 | CCn1ncc(S(=O)(=O)NC2(CN3CCOCC3)CCCCC2)c1C | 3.83
17 | Cc1nc(C2CN(C)CCO2)cc(N2CCC(CO)CC2)n1 (stereo not given) | -34
18 | Cc1cnn(CC2CCN(CC(O)c3ccccc3)CC2)c1 (stereo not given) | -8.46
19 | O=C(CCOc1ccccc1)NS(=O)(=O)Cc1ccccc1 | -1.48
20 | CN(C)CC(O)Cn1cc(NCc2ccc(Br)cc2)cn1 (stereo not given) | 7.48
21 | Cc1cc(CNS(=O)(=O)CCCC#N)ccc1N(C)C | -5.18
22 | CCc1nnc(C(C)N2CCN(CCC(=O)NC3CC3)CC2)o1 (stereo not given) | 16

Row | Structure (SMILES) | cytotoxicity at 10 µM [%]
23 | Cc1oc(C)c(C(=O)NS(=O)(=O)c2ccc3c(c2)OCCO3)c1Br | 4.4
24 | COC(=O)CN(C(=O)c1ccc(Cl)cn1)c1cccc(F)c1 | -8.61
25 | O=C(CCNC1(c2nccs2)CCCC1)N1CCOCC1 | 0.79
26 | CC(C(=O)N1CCc2ccccc2C1)N(C)Cc1cscn1 (stereo not given) | -1.6
27 | CCn1c(C)cc(C(=O)N2CCC(Nc3ccc(C)nn3)CC2)c1C | -5.52
28 | Clc1ccc(C2(NCc3noc(C4CC4)n3)CCCC2)cc1 | 13.3
29 | Cc1csc(C2(NC(=O)CCNC(=O)C(C)(C)C)CCCC2)n1 | -7.43
30 | Cn1cc(CC2CC(=O)N(Cc3ccccc3OC(F)F)C2=O)cn1 (stereo not given) | 2.21
31 | O=C(c1ccoc1)N(Cc1ccncc1)C1CC1 | 1.45
32 | c1nc(N2CCCC2Cn2cncn2)c2ccsc2n1 (stereo not given) | 14.1
33 | COc1c(C)cnc(CSc2nnc(N3CCCC3)s2)c1C | -13.1
34 | CC(C)(C)NC(=O)C1CSCN1S(=O)(=O)c1ccccc1F (stereo not given) | -8.23
35 | Cc1oc(-c2ccsc2)nc1CC(=O)NCC(=O)Nc1cn[nH]c1 | -1.36
36 | Cc1cc(=O)n2ncnc2n1CC(O)c1ccccc1F (stereo not given) | -13.7
37 | CCc1cnc(CN(C)C2CCN(CCCNS(C)(=O)=O)C2)o1 (stereo not given) | -3.4
38 | Cc1cc(C)n(C2CCCN(C(=O)c3cccc(F)c3F)C2)n1 (stereo not given) | 4.35
39 | O=C(NCCO)Nc1c(F)cc(F)cc1-c1ccccc1 | -1.99
40 | CC1CCN(C)c2ccccc2N1C(=O)c1ccn(C)c(=O)c1 (stereo not given) | 2.36
41 | CNS(=O)(=O)CC1CCCN1C(=O)c1cccc(Cl)c1 (stereo not given) | -1.5
42 | CN(C)c1nc(N)nc(CSCCC(=O)Nc2cccc(Cl)c2)n1 | 0.779
43 | O=S(=O)(c1ccccc1)N1CCN(Cc2ccc(F)cc2Br)CC1 | -2.57
44 | CCN1CCC(CNC(=O)Nc2cnn(CC(N)=O)c2)C1 (stereo not given) | 1.1

Row | Structure (SMILES) | cytotoxicity at 10 µM [%]
45 | COCCCNC(=O)C1CCN(CC2(O)CCC(C)CC2)CC1 (stereo not given) | 21.6
46 | Cc1cccc2nc(CNCc3cccc4c3OCCCO4)cn12 | 20.8
47 | NC(=O)CN1CCC(OCc2ccc(Cl)c(Cl)c2)CC1 | -0.497
48 | CC(C)(C#N)c1ccc(NS(=O)(=O)CC2CCCCO2)cc1 (stereo not given) | 0.548
49 | Cc1csc(C2(NCc3nnc(-c4ccco4)o3)CCCC2)n1 | 0.416
50 | Cc1ccc(OCC(O)CN(C)CC(=O)NC(C)C)c(C)c1 (stereo not given) | -7.55
51 | Cc1nn(C)c(Oc2cccnc2)c1NC(=O)C1CCCO1 (stereo not given) | -8.78
52 | CNC(=O)Cc1noc(Cc2cccc(Cl)c2)n1 | 0.335
53 | CCOCC1CN(C(=O)CC2=CCCCC2)Cc2nnn(C)c21 (stereo not given) | -110
54 | CCc1cnc(N2C[C@H]3CCCC(N(C)Cc4ccccn4)[C@H]3C2)nc1 (stereo not given in full) | -114
55 | COCCC(=O)N1CCC2(COCc3cnc(-c4cccnc4)nc32)C1 (stereo not given) | -115
56 | O=C(C1=CCCC1)N1C[C@@H]2COC[C@]2(COc2cccnc2)C1 | -5.38
57 | COCCC(=O)N1CCC2(COCc3c(C)nc(NCC4CC4)nc32)C1 (stereo not given) | 2.19
58 | CCOCC1CN(Cc2cnn(C)c2)Cc2ncn(CC3CC3)c21 (stereo not given) | 2.21
59 | O=C(Cc1ccc(-c2ccccc2)cc1)N1CCOCC(O)C1 (stereo not given) | 1.51
60 | COCc1nc(CNC2CCN(C(C)C)CC2)no1 | 4.04
61 | O=C1CC[C@H]2CN(c3ncccc3F)CC[C@H]2N1CCc1ccccc1 | 4.52
62 | CN(Cc1cnn(C)c1)c1nccc(-c2cc(C(=O)O)ccn2)n1 | -7.33
63 | Cc1nc(C(=O)N2CCN(C(=O)C3CCC3)[C@@H]3CS(=O)(=O)C[C@@H]32)cs1 | 12.5
64 | Cc1cc(C)c2nc(CN3CCC(C#N)CC3)cc(O)c2c1 | 6.27
65 | COCCC(=O)N1CCC2(CCCN(Cc3cc(OC)ccc3F)C2)C1 (stereo not given) | 3.55
66 | O=C(N[C@@H]1CCNC[C@H]1O)c1ccc(-c2ccc(F)cc2)cc1 | -6.29

Row | Structure (SMILES) | cytotoxicity at 10 µM [%]
67 | CCn1cnnc1Cn1cccc(C(F)(F)F)c1=O | -9.8
68 | Cc1nn(C)cc1Cn1c(=O)ccc2ccccc21 | -12.5
69 | CSCC(=O)N1CCc2c(cnc(C)c2-c2noc(-c3ccco3)n2)C1 | 2.93
70 | Cc1cccc(N2CCC(N3CCC4(CCCNC4=O)C3)CC2)c1C (stereo not given) | -5.66
71 | CC(NCc1cn(CCC(N)=O)c2ccccc12)c1nncn1C (stereo not given) | 0.78
72 | N[C@@H]1CCN(Cc2ccccc2CS(=O)(=O)c2ccccc2)C[C@H]1O | -2.58
73 | CC(C)c1nc(CN(C)C(=O)CNS(=O)(=O)c2cccs2)no1 | -16.8
74 | O=C1CC(NCc2cccc(O)c2)CN1CCc1cccc(Cl)c1 (stereo not given) | -130
75 | O=c1[nH]cccc1-c1nccc(C2(c3ccccc3Cl)CCNCC2)n1 | -6.27
76 | COCCCn1cnnc1C(C)NC(=O)c1[nH]c2ccc(C)cc2c1C (stereo not given) | 2.52
77 | CCOCCC(=O)N1CCCC(CO)(CC2CC2)C1 (stereo not given) | 7.58
78 | NCc1cn(-c2ccccc2C(=O)NCc2cccc(Cl)c2)cn1 | 4.14
79 | Nc1nc(CN2CCCCC2Cn2cncn2)nc2ccccc12 (stereo not given) | -15.6
80 | CC(=O)N(Cc1ncc(C(C)C)o1)C1CCN(CC2CCC2)C1 (stereo not given) | -11.8
81 | CCOC1CCN(C(=O)Nc2ccc(=O)n(C)c2)CC1 | -10.4
82 | Cc1occc1C(=O)NCc1cccnc1N(C)C | -5.89
83 | O=C(NC1CCS(=O)(=O)C1)N1CCN(c2cnccn2)CC1 (stereo not given) | -0.685
84 | CS(=O)(=O)NCC1CCCN(C(=O)COCc2ccccc2)C1 (stereo not given) | -7.59
85 | CC(O)CN1CCC(CNCc2ccccc2OC(F)(F)F)CC1 (stereo not given) | -11.6
86 | Cn1cc(CN2CCCN(C(=O)c3cc(Cl)cn3C)CC2)cn1 | -1.63
87 | Cc1c(C(=O)NC(CN2CCCC2=O)c2ccccc2)cnn1C (stereo not given) | -8.7
88 | O=C(NCCNc1ncccn1)N(Cc1ccc(F)cc1F)C1CC1 | -2.84

Row | Structure (SMILES) | cytotoxicity at 10 µM [%]
89 | CN(CC(=O)Nc1ccc(Br)cn1)C(=O)Cc1ccc(O)cc1 | -0.0241
90 | OC(CNCCn1cccn1)c1ccc2c(c1)OCCO2 (stereo not given) | -0.361
91 | Cn1ncc2c1CCCC2NCc1cnc(-c2ccccc2)nc1 (stereo not given) | -5.43
92 | Cn1cc(CN2CCN(CC3(c4ccccc4)CC3)CC2)cn1 | 2.86
93 | Cn1ccnc1CNC(=O)c1cnc(C2CCNCC2)cn1 | -1.31
94 | c1ccc(CN2CCc3ncnc(C4CCOC4)c3CC2)nc1 (stereo not given) | 8.88
95 | c1nc(CCC2CCCCN2)cc(N2CCCC2)n1 (stereo not given) | -21.6
96 | c1csc(CN2CCC3(CCCN3CC3CC3)CC2)n1 | 8.22
97 | O=C1[C@H]2CN(Cc3ccncc3)C[C@H]2CN1c1cncnc1 | -0.748
98 | O=C(NC1CCC1)[C@@H]1C[C@@H]2CCN(Cc3ccncc3)C[C@H]2O1 | -22.5
99 | Cc1cc(CN2C[C@@H]3COC[C@]3(COCc3csc(C)n3)C2)no1 | 1.17
100 | Cn1nc(C2CCN(C(=O)CCN3CCOCC3)CC2)c2cccnc21 | -13.8
101 | O=C(C[C@@H]1COC[C@H]2CN(Cc3ccccn3)C[C@@H]12)N1CCOCC1 | -1.63
102 | CC(=O)N1CCn2c(-c3ccccc3)cnc2C12CCNCC2 | 7.43
103 | CC(C)N1[C@H](Cn2cccn2)C[C@@H]2CN(C3CCOCC3)CC[C@@H]21 | 3.92
104 | O=c1cc(CNS(=O)(=O)C2CC2)nc2n1CCCN(CC1CC1)C2 | -104
105 | COCCO[C@H]1CCN(Cc2cccs2)[C@H]1Cc1cccnc1 | -2.23
106 | Cc1nn(C)c(C)c1CNCc1ccc(N2CCOCC2)nc1 | 3.68
107 | COCCN1CCN(Cc2c(C)noc2C)Cc2ccc(C)nc21 | 3.47
108 | CC(CCc1ccccc1)NC(=O)CNCCCN1CCOCC1 (stereo not given) | -11.1
109 | CC(C)CCN1C[C@@H]2C[C@H](C(=O)Nc3ccccc3)[C@H](C1)O2 | -7.99
110 | CN(C)C(=O)CN1C[C@H]2CC[C@@H](C1)N(Cc1c(Cl)cncc1Cl)C2 | 6.02

From ChEMBL document CHEMBL4513216, “Probing the Open Global Health Chemical Diversity Library for Multistage-Active Starting Points for Next-Generation Antimalarials” (ACS Infect Dis, 2020)
